Experiment: phase I study BOS172738-01: safety and tolerability
Type: in vivo, human
Details: for patients who discontinued study treatment due to AEs: interim cut-off
Summary of the method: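 Patients received at least one dose of oral drug given once daily in 28-day cycles. Part A escalated 10–150 mg, by accelerated titration (dose doubling) and then 3+3 Fibonacci steps; part B used 75 mg. AEs were graded by CTCAE v4.03 from first dose to 31 days after last dose. DLTs counted in cycle 1. Missing causality was scored as related and missing grade as grade 3.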

[1] = part A, all dose levels, n = 67
[2] = part B, RET gene-fusion NSCLC, 75 mg, n = 20
[3] = part B, RET gene-mutant MTC, 75 mg, n = 7

SMILES: COc1cc2cc(-c3ccc(CC(=O)Nc4cc(C(C)(C)C(F)(F)F)no4)cn3)cnc2cc1OC [BOS172738]
- TEAE related to BOS, any [1]: 61 (91) n (%)
- TEAE related to BOS, grade ≥3 [1]: 39 (58) n (%)
- patients who discontinued study treatment due to AEs (part A, % of 69 screened): 18 (26%) n (%)
- Any TEAE (part B total, n = 50): 50 (100) n (%)
- Any TEAE leading to BOS discontinuation (part B total, n = 50): 7 (14) n (%)
- Any TEAE leading to BOS dose interruption (part B total, n = 50): 33 (66) n (%)
- Any TEAE leading to BOS dose reduction (part B total, n = 50): 10 (20) n (%)
- Any TEAE leading to study discontinuation (part B total, n = 50): 7 (14) n (%)
- Any TEAE related to BOS leading to BOS discontinuation (part B total, n = 50): 2 (4) n (%)
- Any TEAE related to BOS leading to study discontinuation (part B total, n = 50): 1 (2) n (%)
- Any TEAE resulting in death (part B total, n = 50): 2 (4) n (%)
- Any TEAE, grade ≥3 (part B total, n = 50): 41 (82) n (%)
- Serious TEAEs related to BOS (part B total, n = 50): 2 (4) n (%)
- Serious TEAEs, any (part B total, n = 50): 28 (56) n (%)
- TEAE related to BOS, CTCAE grade ≥3: Anemia (part B total, n = 50): 3 (6) n (%)
- TEAE related to BOS, CTCAE grade ≥3: Asthenia (part B total, n = 50): 0 n (%)
- TEAE related to BOS, CTCAE grade ≥3: Blood creatinine phosphokinase increased (part B total, n = 50): 10 (20) n (%)
- TEAE related to BOS, CTCAE grade ≥3: Diarrhea (part B total, n = 50): 0 n (%)
- TEAE related to BOS, CTCAE grade ≥3: Hypophosphatemia (part B total, n = 50): 3 (6) n (%)
- TEAE related to BOS, CTCAE grade ≥3: Lymphopenia (part B total, n = 50): 2 (4) n (%)
- TEAE related to BOS, CTCAE grade ≥3: Muscular weakness (part B total, n = 50): 0 n (%)
- TEAE related to BOS, CTCAE grade ≥3: Myositis (part B total, n = 50): 0 n (%)
- TEAE related to BOS, CTCAE grade ≥3: Neutropenia (part B total, n = 50): 0 n (%)
- TEAE related to BOS, CTCAE grade ≥3: Neutrophil count decreased (part B total, n = 50): 7 (14) n (%)
- TEAE related to BOS, any (part B total, n = 50): 38 (76) n (%)
- TEAE related to BOS, grade ≥3 (part B total, n = 50): 24 (48) n (%)
- Any TEAE (part B, Other, 75 mg, n = 23): 23 (100) n (%)
- Any TEAE leading to BOS discontinuation (part B, Other, 75 mg, n = 23): 5 (22) n (%)
- Any TEAE leading to BOS dose interruption (part B, Other, 75 mg, n = 23): 11 (48) n (%)
- Any TEAE leading to BOS dose reduction (part B, Other, 75 mg, n = 23): 4 (17) n (%)
- Any TEAE leading to study discontinuation (part B, Other, 75 mg, n = 23): 3 (13) n (%)
- Any TEAE related to BOS leading to BOS discontinuation (part B, Other, 75 mg, n = 23): 1 (4) n (%)
- Any TEAE related to BOS leading to study discontinuation (part B, Other, 75 mg, n = 23): 0 n (%)
- Any TEAE resulting in death (part B, Other, 75 mg, n = 23): 1 (4) n (%)
- Any TEAE, grade ≥3 (part B, Other, 75 mg, n = 23): 16 (70) n (%)
- Serious TEAEs related to BOS (part B, Other, 75 mg, n = 23): 1 (4) n (%)
- Serious TEAEs, any (part B, Other, 75 mg, n = 23): 17 (74) n (%)
- TEAE related to BOS, CTCAE grade ≥3: Anemia (part B, Other, 75 mg, n = 23): 1 (4) n (%)
- TEAE related to BOS, CTCAE grade ≥3: Asthenia (part B, Other, 75 mg, n = 23): 0 n (%)
- TEAE related to BOS, CTCAE grade ≥3: Blood creatinine phosphokinase increased (part B, Other, 75 mg, n = 23): 0 n (%)
- TEAE related to BOS, CTCAE grade ≥3: Diarrhea (part B, Other, 75 mg, n = 23): 0 n (%)
- TEAE related to BOS, CTCAE grade ≥3: Hypophosphatemia (part B, Other, 75 mg, n = 23): 1 (4) n (%)
- TEAE related to BOS, CTCAE grade ≥3: Lymphopenia (part B, Other, 75 mg, n = 23): 1 (4) n (%)
- TEAE related to BOS, CTCAE grade ≥3: Muscular weakness (part B, Other, 75 mg, n = 23): 0 n (%)
- TEAE related to BOS, CTCAE grade ≥3: Myositis (part B, Other, 75 mg, n = 23): 0 n (%)
- TEAE related to BOS, CTCAE grade ≥3: Neutropenia (part B, Other, 75 mg, n = 23): 0 n (%)
- TEAE related to BOS, CTCAE grade ≥3: Neutrophil count decreased (part B, Other, 75 mg, n = 23): 1 (4) n (%)
- TEAE related to BOS, any (part B, Other, 75 mg, n = 23): 11 (48) n (%)
- TEAE related to BOS, grade ≥3 (part B, Other, 75 mg, n = 23): 4 (17) n (%)
- Any TEAE [2]: 20 (100) n (%)
- Any TEAE leading to BOS discontinuation [2]: 1 (5) n (%)
- Any TEAE leading to BOS dose interruption [2]: 17 (85) n (%)
- Any TEAE leading to BOS dose reduction [2]: 4 (20) n (%)
- Any TEAE leading to study discontinuation [2]: 3 (15) n (%)
- Any TEAE related to BOS leading to BOS discontinuation [2]: 0 n (%)
- Any TEAE related to BOS leading to study discontinuation [2]: 0 n (%)
- Any TEAE resulting in death [2]: 1 (5) n (%)
- Any TEAE, grade ≥3 [2]: 19 (95) n (%)
- Serious TEAEs related to BOS [2]: 1 (5) n (%)
- Serious TEAEs, any [2]: 9 (45) n (%)
- TEAE related to BOS, CTCAE grade ≥3: Anemia [2]: 2 (10) n (%)
- TEAE related to BOS, CTCAE grade ≥3: Asthenia [2]: 0 n (%)
- TEAE related to BOS, CTCAE grade ≥3: Blood creatinine phosphokinase increased [2]: 8 (40) n (%)
- TEAE related to BOS, CTCAE grade ≥3: Diarrhea [2]: 0 n (%)
- TEAE related to BOS, CTCAE grade ≥3: Hypophosphatemia [2]: 0 n (%)
- TEAE related to BOS, CTCAE grade ≥3: Lymphopenia [2]: 1 (5) n (%)
- TEAE related to BOS, CTCAE grade ≥3: Muscular weakness [2]: 0 n (%)
- TEAE related to BOS, CTCAE grade ≥3: Myositis [2]: 0 n (%)
- TEAE related to BOS, CTCAE grade ≥3: Neutropenia [2]: 0 n (%)
- TEAE related to BOS, CTCAE grade ≥3: Neutrophil count decreased [2]: 5 (25) n (%)
- TEAE related to BOS, any [2]: 20 (100) n (%)
- TEAE related to BOS, grade ≥3 [2]: 14 (70) n (%)
- Any TEAE [3]: 7 (100) n (%)
- Any TEAE leading to BOS discontinuation [3]: 1 (14) n (%)
- Any TEAE leading to BOS dose interruption [3]: 5 (71) n (%)
- Any TEAE leading to BOS dose reduction [3]: 2 (29) n (%)
- Any TEAE leading to study discontinuation [3]: 1 (14) n (%)
- Any TEAE related to BOS leading to BOS discontinuation [3]: 1 (14) n (%)
- Any TEAE related to BOS leading to study discontinuation [3]: 1 (14) n (%)
- Any TEAE resulting in death [3]: 0 n (%)
- Any TEAE, grade ≥3 [3]: 6 (86) n (%)
- Serious TEAEs related to BOS [3]: 0 n (%)
- Serious TEAEs, any [3]: 2 (29) n (%)
- TEAE related to BOS, CTCAE grade ≥3: Anemia [3]: 0 n (%)
- TEAE related to BOS, CTCAE grade ≥3: Asthenia [3]: 0 n (%)
- TEAE related to BOS, CTCAE grade ≥3: Blood creatinine phosphokinase increased [3]: 2 (29) n (%)
- TEAE related to BOS, CTCAE grade ≥3: Diarrhea [3]: 0 n (%)
- TEAE related to BOS, CTCAE grade ≥3: Hypophosphatemia [3]: 2 (29) n (%)
- TEAE related to BOS, CTCAE grade ≥3: Lymphopenia [3]: 0 n (%)
- TEAE related to BOS, CTCAE grade ≥3: Muscular weakness [3]: 0 n (%)
- TEAE related to BOS, CTCAE grade ≥3: Myositis [3]: 0 n (%)
- TEAE related to BOS, CTCAE grade ≥3: Neutropenia [3]: 0 n (%)
- TEAE related to BOS, CTCAE grade ≥3: Neutrophil count decreased [3]: 1 (14) n (%)
- TEAE related to BOS, any [3]: 7 (100) n (%)
- TEAE related to BOS, grade ≥3 [3]: 6 (86) n (%)
- patients who discontinued study treatment due to AEs (part B, % of 54 screened): 7 (13%) n (%)
- BOS172738-related TEAEs (parts A and B, final cut-off): 85%
- BOS172738-related TEAEs, grade ≥3 (parts A and B, final cut-off): 54%
- BOS172738-related grade ≥3 anemia (parts A and B, final cut-off): 9%
- BOS172738-related grade ≥3 blood creatine phosphokinase increased (parts A and B, final cut-off): 25%
- BOS172738-related grade ≥3 neutrophil count decreased (parts A and B, final cut-off): 10%
- patients with at least one TEAE (parts A and B, final data cut-off): 100%
- elevated blood creatine phosphokinase leading to dose interruption (pooled data): 28%
- elevated blood creatine phosphokinase leading to dose reduction (pooled data): 17%
- elevated blood creatine phosphokinase leading to treatment discontinuation (pooled data): 2%

Source: PMC12495087 (ESMO Open, 2025)
